The results in this text go back to ChEMBL document CHEMBL4251624, “Synthesis of podophyllotoxin linked β-carboline congeners as potential anticancer agents and DNA topoisomerase II inhibitors” (Eur J Med Chem, 2018).

One may read the IC50 as the concentration needed to halve the response being measured.

Activity calls are given as the source filed them. The rule behind the calls is not given here.

The subject of experiment [1] is DU-145. As to the kind of experiment: Cytotoxicity against human DU145 cells after 48 hrs by MTT assay. It counts as functional, cell-based. Conditions: DU-145, 48 h. An outline of the steps: (§1)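 MTT assay. Cells seeded at 1×10^4 per well in DMEM or MEM with 10% FBS and grown 24 h at 37 °C under CO2. Compounds added for 48 h, then MTT (5 mg/mL stock) for 4 h. Formazan dissolved in DMSO and read at 570 nm. IC50 is the average of three independent experiments.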
Background: Tetrazolium assays rely on reduction of a dye to a coloured formazan, in cell work by metabolically active cells.

In experiment [2] the test system is Calf thymus DNA. The experiment can be described thus: Binding affinity to calf thymus DNA assessed as hypochromic effect at 10 uM by fluorescence spectroscopic method. It is filed as nucleic-acid assay. The conditions noted are these: Bos taurus. An outline of the steps: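 Fluorescence titration at 25 °C in an acid-washed 1 cm quartz cuvette. Compound held constant at 10 μM and titrated with CT-DNA in equal steps (multiples of 0.5 μM), with a spectrum after each addition. Excitation 230 nm, emission recorded up to 600 nm.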

Experiment [3] concerns DU-145. The experiment can be described thus: Cell cycle arrest in human DU145 cells assessed as accumulation at G0/G1 phase at 1 uM after 48 hrs by propidium iodide staining based flow cytometry (reference value: 51.28%). It counts as functional.
Experiment [4] relates to Calf thymus DNA. As to the kind of experiment: Binding affinity to calf thymus DNA by UV-Visible spectroscopic method. Conditions: Bos taurus. It is filed as nucleic-acid assay. An outline of the steps:
(§2)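 UV-visible absorption titration at 25 °C in […] cuvettes. Compound held at 25.0 μM (1 ml, 1 cm path), titrated with 5 μl additions of 25.0 μM CT-DNA in 100 mM Tris-HCl pH 7.0 until absorbance saturated. Spectra recorded 200–400 nm, using freshly prepared stocks.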

In the next experiment the test system is MDA-MB-231. The experiment can be described thus: Cytotoxicity against human MDA-MB-231 cells after 48 hrs by MTT assay. It counts as functional, cell-based. Conditions: MDA-MB-231, 48 h. An outline of the steps: as §1
Experiment [5] deals with Calf thymus DNA. The experiment can be described thus: Binding affinity to calf thymus DNA assessed as hypochromicity of positive CD band at 10 to 20 uM by CD spectroscopic method relative to control. It counts as nucleic-acid assay. The conditions noted are these: Bos taurus. The gist of the method:
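CD spectra of 10 μM CT-DNA in 100 mM Tris-HCl pH 7.0, alone and with 10.0 or 20 μM compound (1:1 and 1:2 DNA:complex). Recorded 200–350 nm in a 1 mm path cuvette and averaged over 3 scans.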

For experiment [6], the species on record is Homo sapiens. The experiment can be described thus: Inhibition of topoisomerase-2 (unknown origin) assessed as reduction in ATP-dependent decatenation of kinetoplast DNA at 10 uM after 30 mins by ethidium bromide staining based UV trans-illumination assay. The gist of the method: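 kDNA decatenation, 20 μl reactions: 120 mM KCl, 50 mM Tris-HCl pH 8, 10 mM MgCl2, 0.5 mM DTT, 0.5 mM ATP, BSA, 200–300 ng kDNA, topo II 5 units. Incubated 37 °C for 30 min, stopped with SDS/proteinase K for 10 min at 37 °C. Products run on 1% agarose at 100 V and visualized by ethidium bromide under UV.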

The next experiment deals with HEK293. As to the kind of experiment: Cytotoxicity against HEK293 cells after 48 hrs by MTT assay. It is filed as cell-based. Conditions: Homo sapiens, HEK293, 48 h. The gist of the method:
as §1

The subject of experiment [7] is Calf thymus DNA. The experiment can be described thus: Binding affinity to calf thymus DNA assessed as hyperchromic effect […] by UV-Visible spectroscopic method. It counts as nucleic-acid assay. Conditions: Bos taurus. The gist of the method: as §2
The next experiment relates to A549. As to the kind of experiment: Cytotoxicity against human A549 cells after 48 hrs by MTT assay. It is filed as functional, cell-based. Conditions: A549, 48 h. The gist of the method:
as §1

The next experiment has as its system HeLa. As to the kind of experiment: Cytotoxicity against human HeLa cells after 48 hrs by MTT assay. It is filed as functional, cell-based. An outline of the steps: as §1
Experiment [8] concerns DU-145. The experiment can be described thus: Cell cycle arrest in human DU145 cells assessed as accumulation at G2/Mphase at 1 uM after 48 hrs by propidium iodide staining based flow cytometry (reference value: 21.71%). It counts as functional. (Flow cytometry measures light scatter and fluorescence of single cells or particles in a stream.)
A further experiment has as its system HT-29. The experiment can be described thus: Cytotoxicity against human HT-29 cells after 48 hrs by MTT assay. It counts as functional, cell-based. Conditions: HT-29, 48 h. The gist of the method: as §1
The subject of experiment [9] is DU-145. The experiment can be described thus: Induction of DNA damage in human DU145 cells at 10 uM after 24 hrs using propidium iodide stain by electrophoresis based fluorescence microscopic method. It is filed as functional, cell-based. An outline of the steps:
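DU-145 cells treated at 10 μM for 24 h; about 25,000 cells embedded in agarose on slides. Electrophoresis 20 min at 40 V in 0.5% TBE pH 8. Propidium iodide stain 30 min; fluorescence imaging at 20x.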

Experiment [10] has as its system DU-145. As to the kind of experiment: Cell cycle arrest in human DU145 cells assessed as accumulation at sub-G1 phase at 1 uM after 48 hrs by propidium iodide staining based flow cytometry (reference value: 1.49%). It counts as functional.
The test system of experiment [11] is DU-145. The experiment can be described thus: Cell cycle arrest in human DU145 cells assessed as accumulation at S-phase at 1 uM after 48 hrs by propidium iodide staining based flow cytometry (reference value: 24.99%). It is filed as functional.
For experiment [12], the species on record is Homo sapiens. As to the kind of experiment: Poisoning activity at topoisomerase-2 (unknown origin) assessed as reduction in ATP-dependent decatenation of kinetoplast DNA by measuring linear DNA formation at 10 uM after 30 mins by ethidium bromide staining based UV trans-illumination assay. An outline of the steps: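 Topo II (5 units, set to decatenate about 100% of kDNA) with 200–300 ng kDNA in 20 μl containing 120 mM KCl, 50 mM Tris-HCl pH 8, 10 mM MgCl2, 0.5 mM DTT, 0.5 mM ATP and BSA. Incubated 30 min at 37 °C, then stopped with SDS plus proteinase K for 10 min at 37 °C. Products run on 1% agarose at 100 V for about 40 min, EtBr-stained and viewed under UV. Etoposide 10 μM served as positive control.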

The test system of experiment [13] is DU-145. The experiment can be described thus: Induction of DNA damage in human DU145 cells after 24 hrs using propidium iodide stain by electrophoresis based fluorescence microscopic method. It is filed as functional, cell-based. An outline of the steps:
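DU-145 cells seeded in 60 mm dishes, treated at 10 μM for 24 h alongside an untreated control. Slides were washed three times in 0.4 M Tris-HCl pH 7.5, electrophoresed 20 min at 40 V in 0.5% TBE pH 8, PI-stained 30 min, and imaged at 20x.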

In the case of `COc1ccc(OC)c(-c2nc(C(=O)N[C@@H]3c4cc5c(cc4[C@@H](c4cc(OC)c(OC)c(OC)c4)[C@H]4C(=O)OC[C@@H]43)OCO5)cc3c2[nH]c2ccccc23)c1`, the IC50 in the experiment with DU-145 [1] was 1070 nM; with MDA-MB-231, 2640 nM; in the experiment with HEK293 it was 103000 nM; in the experiment on A549, 1870 nM; in the experiment on HeLa, 2920 nM; in the experiment on HT-29, 2680 nM. The result in the experiment on Calf thymus DNA [2], in the experiment on Calf thymus DNA [5], in the experiment with Calf thymus DNA [7] and in the experiment on DU-145 [9] was Active. Moreover, the Activity stood at 18.69% with DU-145 [3], 29.16% with DU-145 [8], 10.79% with DU-145 [10] and 41.44% in the experiment on DU-145 [11]. In the experiment with Calf thymus DNA [4], this molecule had a Kb of 1 ×10⁴ /M. Besides, the inhibition entry in the experiment listed under Homo sapiens [6] was “Active”.
Consider `COc1cc([C@@H]2c3cc4c(cc3[C@@H](NC(=O)c3cc5c([nH]c6ccccc65)c(-c5ccc(F)c(F)c5)n3)[C@H]3COC(=O)[C@H]23)OCO4)cc(OC)c1OC`, for which the IC50 turned out to be 1140 nM with DU-145 [1]; 2900 nM in the experiment on MDA-MB-231; 106000 nM in the experiment with HEK293; 2240 nM in the experiment with A549; 3720 nM with HeLa; 3530 nM with HT-29. In addition, the result in the experiment with Calf thymus DNA [2], with Calf thymus DNA [5], in the experiment on Calf thymus DNA [7] and in the experiment with DU-145 [9] was Active. The Activity in the experiment on DU-145 [3] is given as 18.41%; with DU-145 [8], 28.08%; in the experiment with DU-145 [10] it was 10.9%; in the experiment on DU-145 [11], 39.65%. In the experiment with Calf thymus DNA [4], this molecule displayed a Kb of 1 ×10⁴ /M. In the experiment listed under Homo sapiens [6], the inhibition entry was “Active”.
Take `COc1cc([C@@H]2c3cc4c(cc3[C@@H](O[C@@H]3O[C@@H]5CO[C@@H](C)O[C@H]5[C@H](O)[C@H]3O)[C@H]3COC(=O)[C@H]23)OCO4)cc(OC)c1O` [ETOPOSIDE]: the outcome in the experiment filed under Homo sapiens [12] and in the experiment on DU-145 [13] was Active. In addition, the IC50 was 1910 nM in the experiment on MDA-MB-231, 2270 nM with A549, 1930 nM in the experiment on HeLa and 1640 nM with HT-29.
